Compounds with a hit are over-represented: about 2.5% of the library has one in this group of screens.
TDP2 absorb: human TDP2 enzyme inhibitors, primary screen, biochemical, epi absorbance, recombinant enzyme | Tyrosyl-DNA phosphodiesterase 2 (Homo sapiens), O95551 | T5PNP hydrolysis, p-nitrophenol absorbance 415 nm | inhibition, % at 12.8 µM | actives 0.34% (n = 370,000) | AID 720702, 2013;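 active = inhibition above the mean of all tested compounds plus 3 SD, set per campaign, cut at about 25% in these data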;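 also: 0% = DMSO with enzyme and 100% = buffer with substrate but no TDP2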
Target sequence (O95551 whole entry, looked up): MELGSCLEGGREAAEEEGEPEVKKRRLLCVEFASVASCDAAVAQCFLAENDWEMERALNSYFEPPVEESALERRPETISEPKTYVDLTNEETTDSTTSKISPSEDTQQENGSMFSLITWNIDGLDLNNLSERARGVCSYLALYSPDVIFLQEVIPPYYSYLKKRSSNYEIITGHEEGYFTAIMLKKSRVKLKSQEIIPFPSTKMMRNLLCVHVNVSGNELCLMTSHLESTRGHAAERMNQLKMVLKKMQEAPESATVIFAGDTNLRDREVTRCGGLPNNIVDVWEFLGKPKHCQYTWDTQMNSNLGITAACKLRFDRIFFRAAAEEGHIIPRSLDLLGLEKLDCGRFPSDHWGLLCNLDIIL
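Evaluation: % inhibition relative to enzyme-containing and enzyme-free wells. Material: recombinant human TDP2. Benchmarks: enzyme-free and DMSO wells. Timing: enzyme reaction with compound for 2 h at 37 °C. Compound dosing: 12.8 µM only. Measured by: p-Nitrophenol epi absorbance. Reagent: T5PNP substrate at 5 mM, a TopII-DNA adduct mimic. Replication: single well per compound.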
PRMT1 inh: PRMT1 methyltransferase inhibitors, primary screen, biochemical, fluorescence polarization; recombinant PRMT1, activity-based probe fluorescence polarization; inhibition, % at 2.79 µM; actives 1.3% (n = 370,000);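 active = inhibition above about 21% made by adding two undisclosed values, limit read from the data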
GSTO1 counter: inhibitors of recombinant GSTO1, primary screen, counter-screen for RBBP9 inhibitor project, biochemical, fluorescence polarization. inhibition, % at 5.96 µM. Glutathione S-transferase omega-1 (Homo sapiens), P78417. activity-based probe fluorescence polarization. actives 1.1% (n = 300,000);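 active = inhibition above the campaign mean inhibition plus 3 SD, cut at about 35% in these data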;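 also: 0% = GSTO1-1 with DMSO and 100% = wells lacking GSTO1-1 enzyme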
PAD4 FP inh: human PAD4 inhibitors, primary screen, biochemical, fluorescence polarization, 1536-well format | actives 0.41% (n = 330,000) | AID 485272, 2010 | Protein-arginine deiminase type-4 (Homo sapiens), Q9UM07 | recombinant PAD4, RCA probe fluorescence polarization | inhibition, % at 6.36 µM;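 active = percent inhibition above a cutoff equal to the mean of all tested compounds plus 3 SD, cut at about 15% in these data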;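 also: 0% = PAD4 with RCA probe and DMSO and 100% = probe without PAD4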
E coli Lon inh: inhibitors of E. coli Lon protease, primary screen, biochemical, fluorescence polarization. P0A9M0. purified E. coli Lon protease. inhibition, % at 7.94 µM. actives 0.42% (n = 360,000). AID 602123, 2011; in the data active = inhibition above about 13%, passing the limit was not always enough;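 also: 0% = enzyme with probe and DMSO and 100% = no enzyme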
PRMT1 confirm: PRMT1 methyltransferase inhibitors, confirmation, biochemical, fluorescence polarization, triplicate; shares compounds with PRMT1 inh; recombinant His-PRMT1, activity-based probe fluorescence polarization; inhibition, % at 2.79 µM; actives 42% (n = 3,300);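 active = mean inhibition across replicates above the hit cutoff derived for the earlier primary screen, cut at about 22% in these data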
* marks the source's active call; other numbers are inactive results; . = no result shown.

SMILES	TDP2 absorb	PRMT1 inh	GSTO1 counter	PAD4 FP inh	E coli Lon inh	PRMT1 confirm
COc1ccc(S(=O)(=O)Nc2ccccc2)cc1	15	-3	13	-4	-1	.
CCCOc1ccc(N2C(=O)CC(N3CCC(C(=O)OCC)CC3)C2=O)cc1 (centres undefined)	1	56*	-1	-3	-11	6
Cc1ccccc1Cn1cc(COC(=O)NCC(C)C)nn1	-6	-1	.	.	.	.
O=C(c1cc(COc2c(F)cccc2F)on1)N1CCC(c2ccccc2Cl)C1 (centres undefined)	-18	-2	3	1	8	.
O=C(CSc1nc2ccccc2s1)Nc1cc(S(=O)(=O)N2CCOCC2)ccc1O	8	38*	4	4	9	40*
COc1ccccc1/C=C1\SC(=S)N(CCC(=O)NNC(=O)c2ccccc2OC)C1=O	-3	-3	1	-9	0	.
CCS(=O)(=O)C1=NN2C(=N)/C(=C\c3ccc(SCc4ccco4)o3)C(=O)N=C2S1	17	30*	.	.	-146	21
CC1(C)C=Cc2ccc(O)c(C(=O)/C=C/c3ccccc3)c2O1	-3	-1	.	.	.	.
CCOC(=O)c1sc(N(Cc2ccccc2)C(=O)COC(=O)c2ccccc2O)nc1C	-5	0	11	-2	3	.
COc1cccc(C2=CC(=O)C[C@H](c3ccc(Cl)cc3)C2)c1	-1	4	.	-3	0	.
CCN1CCN(C(=S)c2ccc(Cl)cc2)CC1	-1	85*	-9	-3	0	90*
C#CCCCN([C@H](C(=O)OC)C(C)C)S(=O)(=O)c1ccccc1Br	-18	-6	.	.	.	.
COc1cc(Cl)cc(C(c2c(C(=O)O)[nH]c3ccccc23)c2c(C(=O)O)[nH]c3ccccc23)c1O	13	0	22	2	8	.
CCC(=O)OCCCN1C(=O)CCC12CCC(C)CC2 (centres undefined)	9	0	.	.	.	.
O=c1cc2c(=O)oc3cc(O)c(O)oc3c2c(O)c1O	-2	27*	.	.	-6	31*
CCN(C(=O)c1cccc2c1-c1ccccc1C2=O)c1ccccc1	4	2	.	.	.	.
CCOC(=O)c1ccc(N2C(=O)c3n[nH]c(-c4ccco4)c3C2c2cccc([N+](=O)[O-])c2)cc1 (centres undefined)	-13	60*	-20	-5	-1	1
CC(C)(CCC(=S)N1CCOCC1)C1CCCCC1	-19	37*	1	-1	7	6
CC(C)(C)NC(=O)C(c1ccccc1)n1c(=O)c(-c2ccco2)nc2ccccc21 (centres undefined)	12	26*	.	.	.	16
COCOCCn1cc(CN2CCS(=O)(=O)N(Cc3ccc(-c4cccc(CO)c4)cc3)C(C)C2=O)nn1 (centres undefined)	5	-1	.	.	-2	.
O=C(CN1C(=O)c2ccc([N+](=O)[O-])cc2C1=O)NCc1ccc(C(=O)O)cc1	14	-1	4	0	3	.
CC(=O)c1sc2nc(-c3cccs3)ccc2c1N	-7	73*	-8	5	-8	29*
O=c1[nH]c2cc3c(cc2cc1CN(Cc1cccnc1)Cc1nnnn1Cc1ccco1)OCCO3	-8	35*	17	-5	0	27*
CC1=C(SCCC#N)S/C(=C2\SC(C)=C(SCCC#N)S2)S1	11	71*	2	4	-10	47*
NS(=O)(=O)c1ccc(CCNC(=O)CNC(=O)c2ccc(Br)o2)cc1	.	.	.	-12	2	.
Cc1[nH]c2ccccc2c1CCN(Cc1cccs1)C(=O)Nc1cccc2c1OCO2	2	3	.	.	.	.
Cc1oc(-c2cccc(Cl)c2)nc1CN1CCC(C(=O)NCCCN2CC(C)CC(C)C2)CC1 (centres undefined)	.	.	-5	1	4	.
O=C1CCCC2=C1Sc1ccccc1N2	2	37*	14	-2	25	17
